Measurements pooled from the literature.
Each line is one published result; the experiments were not run side by side. Values after ≈ are worked out from the molar mass of the structure shown.

SMILES	organism	test	test system	conditions	quantity	value
CC1(C)S[C@@H]2[C@H](NC(=O)[C@H](N)c3ccccc3)C(=O)N2[C@H]1C(=O)O	Bacillus subtilis	microbial growth			MIC	2 µg/mL (≈ 5.72 µM)
CNC(C)C1CCC(N)C(OC2C(N)CC(N)C(OC3OCC(C)(O)C(NC)C3O)C2O)O1 (stereo not shown)	Bacillus subtilis	microbial growth, broth dilution			MIC	1 µg/mL (≈ 2.09 µM)
C=CC(=O)ON=C1C=CC(=C(C#N)c2ccccc2)C=C1	Nakaseomyces glabratus	microbial growth, broth dilution	ATCC15126	48 h	MIC	16 µg/mL (≈ 57.9 µM)
O=C(Nc1cccc(Br)c1)c1ccc(COC(Cn2ccnc2)c2ccc(Cl)cc2Cl)cc1 (stereo not shown)	Nakaseomyces glabratus	microbial growth, broth dilution			MIC80	0.125 µg/mL (≈ 0.229 µM)
C/C(=N/NC(=O)c1cn(-c2ccccc2)nc1-c1ccc(F)cc1)c1c(O)cc(C)oc1=O	Bacillus subtilis	microbial growth			MIC	70 µg/mL (≈ 157 µM)
C[C@@H]1[C@H](O)[C@@H](C)/C=C/C=C/C=C/C=C/C=C/C=C/C=C/[C@H](O[C@@H]2O[C@H](C)[C@@H](O)[C@H](N)[C@@H]2O)C[C@@H]2O[C@](O)(C[C@@H](O)C[C@@H](O)[C@H](O)CC[C@@H](O)C[C@@H](O)CC(=O)O[C@H]1C)C[C@H](O)[C@H]2C(=O)O	Cryptococcus neoformans	microbial growth, broth dilution	H99	48 h	MIC	0.5 µg/mL (≈ 0.541 µM)
CCOC(=O)/C=C1/SC(N/N=C/c2c(-c3ccc(OC)cc3)nc3ncccn23)=NC1=O	Bacillus subtilis	microbial growth, well diffusion	ATCC6051	100 µg/mL	inhibition zone	11 mm
CC(=O)ON=C1C=CC(=C(C#N)c2ccccc2)C=C1	Nakaseomyces glabratus	microbial growth, broth dilution	ATCC15126	48 h	MIC	16 µg/mL (≈ 60.5 µM)
[H]/N=C(/N)N[C@H]1[C@H](O)[C@@H](O)[C@H](O[C@@H]2O[C@@H](C)[C@](O)(C=O)[C@H]2O[C@@H]2O[C@@H](CO)[C@H](O)[C@@H](O)[C@@H]2NC)[C@@H](N/C(N)=N\[H])[C@@H]1O	Bacillus subtilis	microbial growth, well diffusion	MTCC121	1000 µg/mL, 18 h	inhibition zone	24 mm
O=C(Nc1ccc(Br)cc1)c1ccc(COC(Cn2ccnc2)c2ccc(Cl)cc2Cl)cc1 (stereo not shown)	Nakaseomyces glabratus	microbial growth, broth dilution			MIC80	0.125 µg/mL (≈ 0.229 µM)
C#CCON=C1C=CC(=C(C#N)c2ccccc2)C=C1	Nakaseomyces glabratus	microbial growth, broth dilution	ATCC15126	48 h	MIC	16 µg/mL (≈ 61.5 µM)
O=C(Nc1ccc2ccccc2c1)c1ccc(COC(Cn2ccnc2)c2ccc(Cl)cc2Cl)cc1 (stereo not shown)	Nakaseomyces glabratus	microbial growth, broth dilution			MIC80	64 µg/mL (≈ 124 µM)
C/C(=N/NC(=O)c1cn(-c2ccccc2)nc1-c1ccc(C)cc1)c1c(O)cc(C)oc1=O	Bacillus subtilis	microbial growth			MIC	50 µg/mL (≈ 113 µM)
O=C(Nc1cccc(F)c1)c1ccc(COC(Cn2ccnc2)c2ccc(Cl)cc2Cl)cc1 (stereo not shown)	Nakaseomyces glabratus	microbial growth, broth dilution			MIC80	0.125 µg/mL (≈ 0.258 µM)
C#CCOC(=O)ON=C1C=CC(=C(C#N)c2ccccc2)C=C1	Nakaseomyces glabratus	microbial killing, broth dilution	ATCC15126	48 h	MFC	16 µg/mL (≈ 52.6 µM)
C[C@@H]1[C@H](O)[C@@H](C)/C=C/C=C/C=C/C=C/C=C/C=C/C=C/[C@H](O[C@@H]2O[C@H](C)[C@@H](O)[C@H](N)[C@@H]2O)C[C@@H]2O[C@](O)(C[C@@H](O)C[C@@H](O)[C@H](O)CC[C@@H](O)C[C@@H](O)CC(=O)O[C@H]1C)C[C@H](O)[C@H]2C(=O)O	Cryptococcus neoformans	microbial growth, broth dilution		72 h	MIC	0.25 µg/mL (≈ 0.271 µM)
